Assay results reported in ChEMBL document CHEMBL1159035, “Click synthesis of estradiol-cyclodextrin conjugates as cell compartment selective estrogens” (Bioorg Med Chem, 2010).

Assays:
Estrogen receptor [1] = target: T1, Estrogen receptor (Homo sapiens, UniProt P03372); experiment: Estrogenic activity at ERalpha in human Ishikawa cells assessed as stimulation of alkaline phosphatase activity after 4 days by microplate scanning spectrophotometry; type: cell-based
T1 sequence (P03372 whole entry): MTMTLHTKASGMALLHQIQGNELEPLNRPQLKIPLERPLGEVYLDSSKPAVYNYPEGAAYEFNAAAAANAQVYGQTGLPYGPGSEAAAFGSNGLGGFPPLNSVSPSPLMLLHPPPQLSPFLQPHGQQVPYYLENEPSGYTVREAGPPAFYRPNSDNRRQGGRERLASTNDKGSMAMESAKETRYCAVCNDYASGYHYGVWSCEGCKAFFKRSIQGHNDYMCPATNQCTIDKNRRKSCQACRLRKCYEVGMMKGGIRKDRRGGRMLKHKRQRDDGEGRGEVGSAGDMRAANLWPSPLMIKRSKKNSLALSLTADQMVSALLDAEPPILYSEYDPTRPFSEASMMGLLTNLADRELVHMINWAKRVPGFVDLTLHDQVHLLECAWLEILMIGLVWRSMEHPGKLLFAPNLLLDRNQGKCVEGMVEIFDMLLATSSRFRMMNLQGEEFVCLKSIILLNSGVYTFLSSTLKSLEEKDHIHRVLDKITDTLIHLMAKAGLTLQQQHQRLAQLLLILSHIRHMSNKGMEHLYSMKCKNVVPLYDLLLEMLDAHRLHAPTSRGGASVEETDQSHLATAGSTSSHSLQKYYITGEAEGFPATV

Estrogen receptor [2] = target: T1, Estrogen receptor; experiment: Antiestrogenic activity at ERalpha in human Ishikawa cells assessed as alkaline phosphatase activity after 4 days by microplate scanning spectrophotometry; type: cell-based
MCF7 [3] = experiment: Drug uptake in human MCF7 cells assessed as drug localization to nucleus at 100 nM after 24 hrs by confocal fluorescent microscopy; type: ADME, cell-based; conditions: mcf7, 24 h, 0.1 µM
In short: (§1)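 MCF-7 cells were grown 48 h at 37 °C, 5% CO2 in phenol-free medium with 10% stripped FBS, then exposed to rhodamine conjugates (100 nM) for 24 h. Rinsed twice with PBS, nuclei stained with Hoechst (0.2 µg/mL). Laser-scanning confocal imaging with rhodamine Ex/Em 544/576 nm, nuclear marker 345/420 nm, plus DIC and overlay. Several images of different cells and planes.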

MCF7 [4] = experiment: Drug uptake in human MCF7 cells assessed as drug localization to cytoplasm at 100 nM after 24 hrs by confocal fluorescent microscopy; type: ADME, cell-based; conditions: mcf7, 24 h, 0.1 µM; in short: as §1
Estrogen receptor [5] = target: T1, Estrogen receptor; experiment: Activation of ERalpha-mediated ERE activity in human T47D/neo cells after 18 hrs by luciferase reporter gene assay; type: cell-based
Estrogen receptor [6] = target: T1, Estrogen receptor; experiment: Activation of ERalpha-mediated ERE activity in human T47D/PKC cells coexpressing PKCalpha after 18 hrs by luciferase reporter gene assay; type: cell-based

With `C[C@]12CC[C@@H]3c4ccc(O)cc4CC[C@H]3[C@@H]1CC[C@@]2(O)C#Cc1ccc(CO)cc1` the EC50 (Estrogen receptor [1]; read-out: EC50) was 27 nM and the IC50 (Estrogen receptor [2]) was “Not Active”.

For `C[C@]12CC[C@@H]3c4ccc(O)cc4CC[C@H]3[C@@H]1CC[C@@]2(O)C#Cc1ccc(N)cc1`, the EC50 (Estrogen receptor [1]; read-out: EC50) was 10 nM and the IC50 (Estrogen receptor [2]) was “Not Active”.

Molecule `CC#C[C@]1(O)CC[C@H]2[C@@H]3CCc4cc(O)ccc4[C@H]3CC[C@@]21C` [ESTROGEN] has an EC50 (Estrogen receptor [1]; read-out: EC50) of 0.028 nM.

For `[N-]=[N+]=NC[C@H]1O[C@@H]2O[C@H]3[C@H](O)[C@@H](O)[C@@H](O[C@H]4[C@H](O)[C@@H](O)[C@@H](O[C@H]5[C@H](O)[C@@H](O)[C@@H](O[C@H]6[C@H](O)[C@@H](O)[C@@H](O[C@H]7[C@H](O)[C@@H](O)[C@@H](O[C@H]8[C@H](O)[C@@H](O)[C@@H](O[C@H]1[C@H](O)[C@H]2O)O[C@@H]8CN=[N+]=[N-])O[C@@H]7CN=[N+]=[N-])O[C@@H]6CN=[N+]=[N-])O[C@@H]5C/N=[NH+]\[NH-])O[C@@H]4CN=[N+]=[N-])O[C@@H]3CN=[N+]=[N-]`, the EC50 (Estrogen receptor [1]; ishikawa) was “Not Active” and the IC50 (Estrogen receptor [2]) was “Not Active”.

For `NC[C@H]1O[C@@H]2O[C@H]3[C@H](O)[C@@H](O)[C@@H](O[C@H]4[C@H](O)[C@@H](O)[C@@H](O[C@H]5[C@H](O)[C@@H](O)[C@@H](O[C@H]6[C@H](O)[C@@H](O)[C@@H](O[C@H]7[C@H](O)[C@@H](O)[C@@H](O[C@H]8[C@H](O)[C@@H](O)[C@@H](O[C@H]1[C@H](O)[C@H]2O)O[C@@H]8CN)O[C@@H]7CN)O[C@@H]6CN)O[C@@H]5CN)O[C@@H]4CN)O[C@@H]3CN`, the EC50 (Estrogen receptor [1]; ishikawa) was “Not Active” and the IC50 (Estrogen receptor [2]) was “Not Active”.

In the case of `Cn1cc([C@]2(O)CC[C@H]3[C@@H]4CCc5cc(O)ccc5[C@H]4CC[C@@]32C)nn1`, the IC50 (Estrogen receptor [2]) is reported as “Not Active”.

In the case of `C[C@]12CC[C@@H]3c4ccc(O)cc4CC[C@H]3[C@@H]1CC[C@@]2(O)c1cn(CC[C@H]2O[C@@H]3O[C@H]4[C@H](O)[C@@H](O)[C@@H](O[C@H]5[C@H](O)[C@@H](O)[C@@H](O[C@H]6[C@H](O)[C@@H](O)[C@@H](O[C@H]7[C@H](O)[C@@H](O)[C@@H](O[C@H]8[C@H](O)[C@@H](O)[C@@H](O[C@H]9[C@H](O)[C@@H](O)[C@@H](O[C@H]2[C@H](O)[C@H]3O)O[C@@H]9Cn2cc([C@]3(O)CC[C@H]9[C@@H]%10CCc%11cc(O)ccc%11[C@H]%10CC[C@@]93C)nn2)O[C@@H]8Cn2cc([C@]3(O)CC[C@H]8[C@@H]9CCc%10cc(O)ccc%10[C@H]9CC[C@@]83C)nn2)O[C@@H]7Cn2cc([C@]3(O)CC[C@H]7[C@@H]8CCc9cc(O)ccc9[C@H]8CC[C@@]73C)nn2)O[C@@H]6Cn2cc([C@]3(O)CC[C@H]6[C@@H]7CCc8cc(O)ccc8[C@H]7CC[C@@]63C)nn2)O[C@@H]5Cn2cc([C@]3(O)CC[C@H]5[C@@H]6CCc7cc(O)ccc7[C@H]6CC[C@@]53C)nn2)O[C@@H]4Cn2cc([C@]3(O)CC[C@H]4[C@@H]5CCc6cc(O)ccc6[C@H]5CC[C@@]43C)nn2)nn1`, the Drug uptake (MCF7 [3]) is reported as “Not Active”, the Drug uptake (MCF7 [4]) is reported as “Active” and the EC50 (Estrogen receptor [1]; read-out: EC50) is reported as 200 nM. For the same molecule, the EC50 (Estrogen receptor [5]) was greater than 100 nM, the IC50 (Estrogen receptor [2]) was “Not Active” and the EC50 (Estrogen receptor [6]) was 2 nM.

With `C[C@]12CC[C@@H]3c4ccc(O)cc4CC[C@H]3[C@@H]1CC[C@@]2(O)C#Cc1ccc(CNC[C@H]2O[C@@H]3O[C@H]4[C@H](O)[C@@H](O)[C@@H](O[C@H]5[C@H](O)[C@@H](O)[C@@H](O[C@H]6[C@H](O)[C@@H](O)[C@@H](O[C@H]7[C@H](O)[C@@H](O)[C@@H](O[C@H]8[C@H](O)[C@@H](O)[C@@H](O[C@H]9[C@H](O)[C@@H](O)[C@@H](O[C@H]2[C@H](O)[C@H]3O)O[C@@H]9CNCc2ccc(C#C[C@]3(O)CC[C@H]9[C@@H]%10CCc%11cc(O)ccc%11[C@H]%10CC[C@@]93C)cc2)O[C@@H]8CNCc2ccc(C#C[C@]3(O)CC[C@H]8[C@@H]9CCc%10cc(O)ccc%10[C@H]9CC[C@@]83C)cc2)O[C@@H]7CNCc2ccc(C#C[C@]3(O)CC[C@H]7[C@@H]8CCc9cc(O)ccc9[C@H]8CC[C@@]73C)cc2)O[C@@H]6CNCc2ccc(C#C[C@]3(O)CC[C@H]6[C@@H]7CCc8cc(O)ccc8[C@H]7CC[C@@]63C)cc2)O[C@@H]5CNCc2ccc(C#C[C@]3(O)CC[C@H]5[C@@H]6CCc7cc(O)ccc7[C@H]6CC[C@@]53C)cc2)O[C@@H]4CNCc2ccc(C#C[C@]3(O)CC[C@H]4[C@@H]5CCc6cc(O)ccc6[C@H]5CC[C@@]43C)cc2)cc1` the EC50 (Estrogen receptor [1]; read-out: EC50) was 300 nM and the IC50 (Estrogen receptor [2]) was “Not Active”.

For `C[C@]12CC[C@@H]3c4ccc(O)cc4CC[C@H]3[C@@H]1CC[C@@]2(O)c1cn(C[C@H]2O[C@@H]3O[C@H]4[C@H](O)[C@@H](O)[C@@H](O[C@H]5[C@H](O)[C@@H](O)[C@@H](O[C@H]6[C@H](O)[C@@H](O)[C@@H](O[C@H]7[C@H](O)[C@@H](O)[C@@H](O[C@H]8[C@H](O)[C@@H](O)[C@@H](O[C@H]9[C@H](O)[C@@H](O)[C@@H](O[C@H]2[C@H](O)[C@H]3O)O[C@@H]9CO)O[C@@H]8CO)O[C@@H]7CO)O[C@@H]6CO)O[C@@H]5CO)O[C@@H]4CO)nn1`, the EC50 (Estrogen receptor [1]; read-out: EC50) was 4000 nM and the IC50 (Estrogen receptor [2]) was “Not Active”.

`C[C@]12CC[C@@H]3c4ccc(O)cc4CC[C@H]3[C@@H]1CC[C@@]2(O)C#Cc1ccc(CNC[C@H]2O[C@@H]3O[C@H]4[C@H](O)[C@@H](O)[C@@H](O[C@H]5[C@H](O)[C@@H](O)[C@@H](O[C@H]6[C@H](O)[C@@H](O)[C@@H](O[C@H]7[C@H](O)[C@@H](O)[C@@H](O[C@H]8[C@H](O)[C@@H](O)[C@@H](O[C@H]9[C@H](O)[C@@H](O)[C@@H](O[C@H]2[C@H](O)[C@H]3O)O[C@@H]9CO)O[C@@H]8CO)O[C@@H]7CO)O[C@@H]6CO)O[C@@H]5CO)O[C@@H]4CO)cc1` was tested, and the EC50 (Estrogen receptor [1]; read-out: EC50) was 4000 nM and the IC50 (Estrogen receptor [2]) was “Not Active”.
